What was measured:
Format in all cases: functional
HT-29 = assay: Anticancer activity against Homo sapiens (human) HT-29 cells assessed as cell growth at 10 uM by SRB assay; conditions: read-out: Activity
Outline: (§1)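 NCI 60-cell human tumour panel (nine cancer types) screened at one concentration, 10−5 M. Cell growth estimated by sulforhodamine B protein staining and reported as percent growth of treated cells relative to untreated controls.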

NCI-H522 = assay: Anticancer activity against Homo sapiens (human) NCI-H522 cells assessed as cell growth at 10 uM by SRB assay; conditions: read-out: Activity
Outline: (§2)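 Single-dose screen in the NCI 60-human-tumour-cell-line panel (nine cancer types) at 10−5 M. Cell growth was estimated by sulforhodamine B protein staining and reported as percent growth of treated cells relative to untreated controls.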

HOP-92 = assay: Anticancer activity against Homo sapiens (human) HOP92 cells assessed as cell growth at 10 uM by SRB assay; conditions: read-out: Activity; outline: as §1
SR [1] = assay: Anticancer activity against Homo sapiens (human) SR cells by SRB assay
Outline: (§3)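 NCI five-dose follow-up on the 60-line human tumour panel at tenfold dilutions from 10−4 to 10−8 M, with growth read by sulforhodamine B protein assay against untreated controls. For each cell line, GI50 (half growth inhibition), TGI (total growth inhibition) and LC50 (50% death of initial cells) are calculated as molar concentrations.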

MOLT-4 = assay: Anticancer activity against Homo sapiens (human) MOLT4 cells by SRB assay
Outline: (§4)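 Five-dose NCI 60-cell-line panel testing at tenfold dilutions from 10−4 to 10−8 M, with growth read by sulforhodamine B protein staining. For each cell line: GI50 is the molar concentration giving half growth inhibition; TGI is total growth inhibition (cytostatic); LC50 is the molar concentration killing 50% of the initial cells (cytotoxic).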

K562 = assay: Anticancer activity against Homo sapiens (human) K562 cells by SRB assay
Outline: (§5)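 NCI 60-line panel, five tenfold dilutions from 10−4 to 10−8 M, growth read by sulforhodamine B staining against untreated controls. From the dose–response per line: GI50 (molar concentration giving half growth inhibition), TGI (molar concentration giving total growth inhibition, cytostatic) and LC50 (molar concentration killing 50% of initial cells, cytotoxic).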

SR [2] = assay: Anticancer activity against Homo sapiens (human) SR cells assessed as cell growth at 10 uM by SRB assay; conditions: read-out: Activity
Outline: (§6)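 NCI 60-cell human tumour panel (leukemia, melanoma, lung, colon, CNS, breast, ovarian, prostate, renal lines) given a single 10−5 M dose. Growth is expressed as percent growth of treated cells relative to untreated controls, with cell growth/viability estimated by sulforhodamine B protein staining.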

[3] = Anticancer activity against Homo sapiens (human) RPMI8266 cells assessed as cell growth at 10 uM by SRB assay; conditions: read-out: Activity; outline: as §2
OVCAR-5 [4] = assay: Anticancer activity against Homo sapiens (human) OVCAR5 cells by SRB assay; conditions: read-out: pTGI (converted); outline: as §4
OVCAR-4 [5] = assay: Anticancer activity against Homo sapiens (human) OVCAR4 cells by SRB assay; outline: as §4
IGROV-1 = assay: Anticancer activity against Homo sapiens (human) IGROV1 cells by SRB assay; outline: as §5
SK-MEL-5 = assay: Anticancer activity against Homo sapiens (human) SK-MEL-5 cells by SRB assay; outline: as §4
UACC-257 [6] = assay: Anticancer activity against Homo sapiens (human) UACC257 cells by SRB assay; outline: as §3
LOX IMVI = assay: Anticancer activity against Homo sapiens (human) LOXIMVI cells by SRB assay; outline: as §5
U-251 = assay: Anticancer activity against Homo sapiens (human) U251 cells by SRB assay; outline: as §3
SF-539 [7] = assay: Anticancer activity against Homo sapiens (human) SF539 cells by SRB assay; outline: as §4
SF-268 = assay: Anticancer activity against Homo sapiens (human) SF268 cells by SRB assay; outline: as §4
KM12 = assay: Anticancer activity against Homo sapiens (human) KM12 cells by SRB assay; outline: as §5
HCC 2998 = assay: Anticancer activity against Homo sapiens (human) HCC2998 cells by SRB assay; outline: as §5
NCI/ADR-RES = assay: Anticancer activity against Homo sapiens (human) NCI/ADR-RES cells assessed as cell growth at 10 uM by SRB assay; conditions: read-out: Activity; outline: as §2
OVCAR-5 [8] = assay: Anticancer activity against Homo sapiens (human) OVCAR5 cells assessed as cell growth at 10 uM by SRB assay; conditions: read-out: Activity; outline: as §2
OVCAR-4 [9] = assay: Anticancer activity against Homo sapiens (human) OVCAR4 cells assessed as cell growth at 10 uM by SRB assay; conditions: read-out: Activity; outline: as §2
UACC-62 = assay: Anticancer activity against Homo sapiens (human) UACC62 cells assessed as cell growth at 10 uM by SRB assay; conditions: read-out: Activity; outline: as §6
UACC-257 [10] = assay: Anticancer activity against Homo sapiens (human) UACC257 cells assessed as cell growth at 10 uM by SRB assay; conditions: read-out: Activity; outline: as §6
SK-MEL-2 = assay: Anticancer activity against Homo sapiens (human) SK-MEL-2 cells assessed as cell growth at 10 uM by SRB assay; conditions: read-out: Activity; outline: as §2
SF-539 [11] = assay: Anticancer activity against Homo sapiens (human) SF539 cells assessed as cell growth at 10 uM by SRB assay; conditions: read-out: Activity; outline: as §2
SF-295 = assay: Anticancer activity against Homo sapiens (human) SF295 cells assessed as cell growth at 10 uM by SRB assay; conditions: read-out: Activity; outline: as §2
SW-620 = assay: Anticancer activity against Homo sapiens (human) SW620 cells assessed as cell growth at 10 uM by SRB assay; conditions: read-out: Activity; outline: as §6
HCT-116 = assay: Anticancer activity against Homo sapiens (human) HCT116 cells by SRB assay; outline: as §5
Hs-578T [12] = assay: Anticancer activity against Homo sapiens (human) Hs 578T cells by SRB assay; outline: as §5
MDA-MB-231 = assay: Anticancer activity against Homo sapiens (human) MDA-MB-231/ATCC cells by SRB assay; outline: as §5
MCF7 = assay: Anticancer activity against Homo sapiens (human) MCF7 cells by SRB assay; outline: as §5
DU-145 [13] = assay: Anticancer activity against Homo sapiens (human) DU145 cells by SRB assay; outline: as §5
TK-10 = assay: Anticancer activity against Homo sapiens (human) TK10 cells by SRB assay; outline: as §3
Hs-578T [14] = assay: Anticancer activity against Homo sapiens (human) Hs 578T cells assessed as cell growth at 10 uM by SRB assay; conditions: read-out: Activity; outline: as §1
DU-145 [15] = assay: Anticancer activity against Homo sapiens (human) DU145 cells assessed as cell growth at 10 uM by SRB assay; conditions: read-out: Activity; outline: as §1
RXF 393 = assay: Anticancer activity against Homo sapiens (human) RXF393 cells assessed as cell growth at 10 uM by SRB assay; conditions: read-out: Activity; outline: as §2
UO-31 = assay: Anticancer activity against Homo sapiens (human) UO31 cells assessed as cell growth at 10 uM by SRB assay; conditions: read-out: Activity; outline: as §6
[16] = read-out: pLC50 (the source's name) (converted)

O=c1sc2c(Cl)nc(-c3ccccc3)nc2n1-c1ccccc1
growth at 10 µM (HT-29): 10%
growth at 10 µM (NCI-H522): -65%
growth at 10 µM (HOP-92): 24%
GI50 (SR [1]): 2.63 µM
TGI (SR [1]; read-out: pTGI (converted)): 21.4 µM
GI50 (MOLT-4): 12.9 µM
GI50 (K562): 4.07 µM
growth at 10 µM (SR [2]): 8%
growth at 10 µM [3]: 75%
TGI (OVCAR-5 [4]): 45.7 µM
GI50 (OVCAR-4 [5]): 5.01 µM
TGI (OVCAR-4 [5]; read-out: pTGI (converted)): 35.5 µM
GI50 (IGROV-1): 1.78 µM
LC50 (IGROV-1): 18.2 µM
TGI (IGROV-1; read-out: pTGI (converted)): 4.79 µM
GI50 (SK-MEL-5): 15.5 µM
GI50 (UACC-257 [6]): 8.91 µM
TGI (UACC-257 [6]; read-out: pTGI (converted)): 31.6 µM
GI50 (LOX IMVI): 2.04 µM
CC50 (LOX IMVI; [16]): 18.2 µM
TGI (LOX IMVI; read-out: pTGI (converted)): 4.79 µM
GI50 (U-251): 3.72 µM
TGI (U-251; read-out: pTGI (converted)): 18.6 µM
GI50 (SF-539 [7]): 11 µM
GI50 (SF-268): 10.5 µM
TGI (SF-268; read-out: pTGI (converted)): 38 µM
GI50 (KM12): 81.3 µM
GI50 (HCC 2998): 81.3 µM
growth at 10 µM (NCI/ADR-RES): 66%
growth at 10 µM (OVCAR-5 [8]): 90%
growth at 10 µM (OVCAR-4 [9]): 31%
growth at 10 µM (UACC-62): 62%
growth at 10 µM (UACC-257 [10]): 48%
growth at 10 µM (SK-MEL-2): 48%
growth at 10 µM (SF-539 [11]): 52%
growth at 10 µM (SF-295): 92%
growth at 10 µM (SW-620): -4%
GI50 (HCT-116): 2.09 µM
CC50 (HCT-116; [16]): 9.55 µM
TGI (HCT-116; read-out: pTGI (converted)): 4.47 µM
GI50 (Hs-578T [12]): 3.31 µM
TGI (Hs-578T [12]; read-out: pTGI (converted)): 18.6 µM
GI50 (MDA-MB-231): 6.31 µM
GI50 (MCF7): 64.6 µM
GI50 (DU-145 [13]): 4.68 µM
CC50 (DU-145 [13]; [16]): 81.3 µM
TGI (DU-145 [13]; read-out: pTGI (converted)): 23.4 µM
GI50 (TK-10): 10.5 µM
growth at 10 µM (Hs-578T [14]): 12%
growth at 10 µM (DU-145 [15]): 34%
growth at 10 µM (RXF 393): -4%
growth at 10 µM (UO-31): -79%

Source: ChEMBL document CHEMBL3045605, “Synthesis and anticancer evaluation of novel 3,5-diaryl-thiazolo[4,5-d]pyrimidin-2-one derivatives” (2013)
